Active and inactive are the calls of the source. The rule behind the calls is not given here.
Assays:
Mus musculus [1] = species on record: Mus musculus; assay: Evaluated for antagonism of reserpine induced hypothermia;I= Inactive; assay type: functional, organism-based
Method in brief: (§1)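 Male HLa (ICR) BR mice, 18-24 g, in groups of eight; reserpine 5 mg/kg ip given 2 h before oral test compound as aqueous solution. Rectal temperature taken hourly; 1-4-h hypothermia assessed by analysis of variance.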

Mus musculus [2] = species on record: Mus musculus; assay: Compound was evaluated for maximal electroshock antagonism (MES) against mice; assay type: functional
Method in brief: (§2)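 Male HLa (ICR) BR mice, groups of eight to ten, dosed ip (aqueous solution) 15 min before transcorneal electroshock (50 mA, 0.2 s). End point: abolition of tonic hind-limb extension; quantal ED50 by Litchfield-Wilcoxon.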

[3] = Lethal dose in mouse, in groups of ten; assay type: toxicity, organism-based; details: in vivo
[4] = HPLC capacity factor (k'); assay type: ADME
Mus musculus [5] = species on record: Mus musculus; assay: Mouse behavior activity was determined; Dwk=Depressant Weak; assay type: functional, organism-based
Method in brief: (§3)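 Male Simonsen (ICR) fBR mice, 18-24 g, groups of three, given 3, 10, 30, 100, 300 or 1000 mg/kg ip as aqueous solution and observed for behavioral profile; deaths followed up to 7 days.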

Mus musculus [6] = species on record: Mus musculus; assay: Evaluated for antagonism of reserpine induced hypothermia; assay type: functional; method in brief: as §1
Mus musculus [7] = assay: Reserpine hypothermia antagonism in mouse administered perorally with 5 mg/kg of reserpine 2 hour prior to test compound administration; assay type: functional; details: route oral
Rattus norvegicus [8] = species on record: Rattus norvegicus; assay: Inhibition of the 5-HT [14C]5-HT uptake by rat brain slices In vitro; assay type: functional
Method in brief: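 Rat cerebral cortex slices, 5 mg tissue per mL Krebs-Henseleit buffer, incubated at 37 °C with [3H]NE or [14C]5-HT; blanks at 4 °C, undosed controls. Stopped after 20 min by filtration; slice radioactivity counted; IC50 from linear regression of uptake inhibition.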

Mus musculus [9] = species on record: Mus musculus; assay: Inhibition of radioactive NE [3H]norepinephrine uptake into mouse heart; assay type: functional
Method in brief: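 Mice dosed ip (aqueous solution) before iv [3H]NE; hearts removed 3 h after label, washed, weighed, dissolved in Protosol and counted as dpm per mg tissue. Dose-response from linear regression.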

Mus musculus [10] = species on record: Mus musculus; assay: Compound was evaluated for maximal electroshock antagonism (MES) against mice; Inactive; assay type: functional, organism-based; method in brief: as §2
Rattus norvegicus [11] = species on record: Rattus norvegicus; assay: Inhibition of the NE [3H]Norepinephrine uptake by rat brain slices In vitro; assay type: functional
Mus musculus [12] = species on record: Mus musculus; assay: Mouse behavior activity was determined; S-D=Stimulant-Depressant; assay type: functional, organism-based; method in brief: as §3
Mus musculus [13] = species on record: Mus musculus; assay: Mouse behavior activity was determined; Dwk= Depressant Weak; assay type: functional, organism-based; method in brief: as §3
Mus musculus [14] = species on record: Mus musculus; assay: Mouse behavior activity was determined;D= Depressant; assay type: functional, organism-based; method in brief: as §3
Mus musculus [15] = species on record: Mus musculus; assay: Righting ability was determined in mice after rapid rolling (aroused); assay type: functional
Method in brief: (§4)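 Male Simonsen (ICR) fBR mice, 18-24 g, groups of ten, dosed with aqueous compound. Righting ability checked before (unaroused) and after (aroused) rapid rolling in the hand; ED50 by Litchfield-Wilcoxon method.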

Mus musculus [16] = species on record: Mus musculus; assay: Righting ability was determined in mice before rapid rolling (unaroused); assay type: functional; method in brief: as §4
Mus musculus [17] = species on record: Mus musculus; assay: Righting ability was determined in mice […] rapid rolling (aroused); assay type: functional; method in brief: as §4
Mus musculus [18] = assay: Evaluated in vivo for reserpine hypothermia after oral administration in mouse. Minimum active dose was reported; Inactive; assay type: functional, organism-based; method in brief: as §1

| SMILES | ED50 (Mus musculus [2]) | LD50 [3] | Log k' [4] | ED50 (Mus musculus [10]) | also measured |
| --- | --- | --- | --- | --- | --- |
| COC(=O)NC1=NC(c2ccccc2)CN1Cc1ccccc1 (centres undefined) | 100 mg/kg | 200 mg/kg | 1.25 |  | HYPO (Mus musculus [1]): inactive; Mouse behavior activity (Mus musculus [5]): Depressant Weak |
| COC(=O)NC1=NC(c2c(Cl)cccc2Cl)CN1 (centres undefined) |  | 300 mg/kg | 0.3 | inactive | HYPO (Mus musculus [6]): <0.5 mg/kg; Reserpine hypothermia (Mus musculus [7]): 0.15 mg/kg; IC50 (Rattus norvegicus [8]): > 100 µM; ED50 (Mus musculus [9]): 14.2 mg/kg; Mouse behavior activity (Mus musculus [5]): Depressant; IC50 (Rattus norvegicus [11]): > 100 µM |
| CCOc1ccccc1OCC1CNCCO1 (centres undefined) [VILOXAZINE] | 17 mg/kg | 200 mg/kg |  |  | Mouse behavior activity (Mus musculus [12]): Stimulant-Depressant |
| CCOC(=O)NC1=NC(c2cc(C)ccc2C)CN1 (centres undefined) |  |  | 0.88 | inactive |  |
| COC(=O)NC1=NC(c2cccc(Br)c2)CN1 (centres undefined) | ~68 mg/kg | 300 mg/kg | 0.5 |  | Mouse behavior activity (Mus musculus [13]): Depressant - weak |
| COC(=O)NC1=NCC(c2cccc(Cl)c2)N1C (centres undefined) | 31 mg/kg | 200 mg/kg | 0.86 |  | HYPO (Mus musculus [6]): <0.5 mg/kg; Mouse behavior activity (Mus musculus [13]): Depressant - weak |
| COC(=O)NC1=NC(c2ccccc2F)CN1 (centres undefined) | 54 mg/kg | 255 mg/kg |  |  | Mouse behavior activity (Mus musculus [14]): Depressant; Loss of righting reflex (Mus musculus [15]): 234 mg/kg; HYPO (Mus musculus [6]): <0.5 mg/kg; Loss of righting reflex (Mus musculus [16]): 210 mg/kg |
| CN(C)CCCN1c2ccccc2CCc2ccccc21 [IMIPRAMINE] | 15 mg/kg |  |  |  | HYPO (Mus musculus [6]): <0.5 mg/kg; Reserpine hypothermia (Mus musculus [7]): 0.63 mg/kg; IC50 (Rattus norvegicus [8]): 5.3 µM; ED50 (Mus musculus [9]): 6.7 mg/kg; IC50 (Rattus norvegicus [11]): 3.8 µM; Mouse behavior activity (Mus musculus [12]): Stimulant |
| COC(=O)NC1=NC(c2cc(OC)cc(OC)c2)CN1 (centres undefined) |  | 300 mg/kg | 0.1 | inactive | HYPO (Mus musculus [1]): inactive; Mouse behavior activity (Mus musculus [5]): Depressant - weak |
| COC(=O)NC1=NC(c2cc(Br)ccc2Br)CN1C (centres undefined) | 45 mg/kg | 500 mg/kg | 0.98 |  | HYPO (Mus musculus [6]): <0.5 mg/kg; Mouse behavior activity (Mus musculus [13]): Depressant - weak |
| CCCOC(=O)NC1=NC(c2ccccc2F)CN1C (centres undefined) | 23 mg/kg |  | 0.87 |  |  |
| CCC(=O)NC1=NC(c2ccccc2)CN1 (centres undefined) | 75 mg/kg | 500 mg/kg | 0.17 |  | HYPO (Mus musculus [6]): >20 mg/kg; Mouse behavior activity (Mus musculus [13]): Depressant |
| COC(=O)NC1=NCC(c2c(Cl)cccc2Cl)N1C (centres undefined) | 22 mg/kg |  | 0.54 |  |  |
| COC(=O)NC1=NC(c2cccc(C)c2)CN1C (centres undefined) | 89 mg/kg | 475 mg/kg | 0.49 |  | Mouse behavior activity (Mus musculus [14]): Depressant; Loss of righting reflex (Mus musculus [17]): 149 mg/kg; Loss of righting reflex (Mus musculus [16]): 90 mg/kg |
| COC(=O)NC1=NCC(c2ccccc2)N1C (centres undefined) |  | 200 mg/kg |  | inactive | Mouse behavior activity (Mus musculus [12]): Stimulant-Depressant |
| CN1CC(c2c(Cl)cccc2Cl)N=C1N (centres undefined) |  |  |  | inactive |  |
| COC(=O)NC1=NC(c2c(Cl)cccc2Cl)CN1C (centres undefined) |  |  |  |  | HYPO (Mus musculus [6]): <0.5 mg/kg |
| COC(=O)NC1=NC(c2ccccc2Br)CN1 (centres undefined) | 62 mg/kg |  | 0.47 |  |  |
| COC(=O)NC1=NCC2(CCc3ccccc32)N1C (centres undefined) |  | 300 mg/kg | 0.48 | inactive | ED50 (Mus musculus [18]): inactive; Mouse behavior activity (Mus musculus [5]): Depressant Weak |
| COC(=O)NC1=NC(c2ccccc2C)CN1C (centres undefined) | 68 mg/kg | 200 mg/kg | 0.37 |  | Mouse behavior activity (Mus musculus [14]): Depressant |
| CN1C(N)=NCC1c1cccc(Cl)c1 (centres undefined) |  |  |  | inactive |  |
| CCOC(=O)NC1=NCC2c3ccccc3CCN12 (centres undefined) |  | 200 mg/kg |  |  | HYPO (Mus musculus [1]): inactive; Mouse behavior activity (Mus musculus [12]): Stimulant-Depressant |
| NC1=NC(c2ccccc2)CN1 (centres undefined) |  | 300 mg/kg | -3.74 | inactive | Reserpine hypothermia (Mus musculus [7]): < 10 mg/kg; IC50 (Rattus norvegicus [8]): 31 µM; ED50 (Mus musculus [9]): 0.3 mg/kg; IC50 (Rattus norvegicus [11]): 0.1 µM; Mouse behavior activity (Mus musculus [12]): Stimulant-Depressant |
| COC(=O)NC1=NC2c3ccccc3CC2N1 (centres undefined) | 44 mg/kg | 700 mg/kg | -1.14 |  | HYPO (Mus musculus [1]): inactive; Mouse behavior activity (Mus musculus [5]): Depressant Weak |

— ChEMBL document CHEMBL1122650, “Synthesis and central nervous system properties of 2-[(alkoxycarbonyl)amino]-4(5)-phenyl-2-imidazolines” (J Med Chem, 1984)
